Measured values: paper PMC6147567 (Molecules : A Journal of Synthetic Chemistry and Natural …, 2005)

Legend:
[1] = target: xanthine oxidase (Xox) from buttermilk (Bos taurus, UniProt P80457); experiment: Inhibition of xanthine oxidase, hypoxanthine oxidation test; type: biochemical; details: for inhibition of Xox (in words): Xox from buttermilk
In short: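 Buttermilk enzyme assayed by hypoxanthine oxidation at 48–150 μM substrate in 50 mM phosphate, pH 7.0, 25 °C. Product formation was followed at 300 nm in a thermostatted spectrophotometer. Inhibitor concentrations were set spectrophotometrically from absorption data and reached up to ~300 μM. IC50 was obtained at more than one hypoxanthine level, and 'no inhibition' means none detected up to 300 μM.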

[2] = target: T1, rabbit muscle guanine deaminase (GDA) (Oryctolagus cuniculus, UniProt G1T386); experiment: Guanine deaminase assay with 8-azaguanine as substrate; type: biochemical; details: concentrations up to 150 μM, 50 mM phosphate pH 6.1, 25 °C
T1 sequence (G1T386 1-454): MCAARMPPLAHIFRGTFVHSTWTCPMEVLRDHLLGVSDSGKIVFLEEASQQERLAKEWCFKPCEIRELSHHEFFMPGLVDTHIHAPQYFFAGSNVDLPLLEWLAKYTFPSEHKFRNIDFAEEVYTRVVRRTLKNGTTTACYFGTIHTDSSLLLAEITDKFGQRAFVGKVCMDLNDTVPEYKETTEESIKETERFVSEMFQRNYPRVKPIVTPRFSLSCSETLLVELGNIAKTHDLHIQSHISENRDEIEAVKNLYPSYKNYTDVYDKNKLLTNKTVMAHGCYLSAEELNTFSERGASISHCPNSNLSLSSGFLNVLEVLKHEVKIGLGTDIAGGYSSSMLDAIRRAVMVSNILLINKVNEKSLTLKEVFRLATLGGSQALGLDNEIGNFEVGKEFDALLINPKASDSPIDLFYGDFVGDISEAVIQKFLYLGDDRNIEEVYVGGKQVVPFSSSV
In short: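 Commercial guanine deaminase, assayed at pH 6.1 with ~50 μM 8-azaguanine as substrate. Reaction followed at 265 nm in a thermostatted UV spectrophotometer; default temperature for the work was 25 °C. Test compound concentrations were determined spectrophotometrically from absorption data and ranged up to ~300 μM.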

xanthine oxidase (Xox) = details: cited from earlier work

Chain of xanthine oxidase (Xox) from buttermilk (P80457 whole entry): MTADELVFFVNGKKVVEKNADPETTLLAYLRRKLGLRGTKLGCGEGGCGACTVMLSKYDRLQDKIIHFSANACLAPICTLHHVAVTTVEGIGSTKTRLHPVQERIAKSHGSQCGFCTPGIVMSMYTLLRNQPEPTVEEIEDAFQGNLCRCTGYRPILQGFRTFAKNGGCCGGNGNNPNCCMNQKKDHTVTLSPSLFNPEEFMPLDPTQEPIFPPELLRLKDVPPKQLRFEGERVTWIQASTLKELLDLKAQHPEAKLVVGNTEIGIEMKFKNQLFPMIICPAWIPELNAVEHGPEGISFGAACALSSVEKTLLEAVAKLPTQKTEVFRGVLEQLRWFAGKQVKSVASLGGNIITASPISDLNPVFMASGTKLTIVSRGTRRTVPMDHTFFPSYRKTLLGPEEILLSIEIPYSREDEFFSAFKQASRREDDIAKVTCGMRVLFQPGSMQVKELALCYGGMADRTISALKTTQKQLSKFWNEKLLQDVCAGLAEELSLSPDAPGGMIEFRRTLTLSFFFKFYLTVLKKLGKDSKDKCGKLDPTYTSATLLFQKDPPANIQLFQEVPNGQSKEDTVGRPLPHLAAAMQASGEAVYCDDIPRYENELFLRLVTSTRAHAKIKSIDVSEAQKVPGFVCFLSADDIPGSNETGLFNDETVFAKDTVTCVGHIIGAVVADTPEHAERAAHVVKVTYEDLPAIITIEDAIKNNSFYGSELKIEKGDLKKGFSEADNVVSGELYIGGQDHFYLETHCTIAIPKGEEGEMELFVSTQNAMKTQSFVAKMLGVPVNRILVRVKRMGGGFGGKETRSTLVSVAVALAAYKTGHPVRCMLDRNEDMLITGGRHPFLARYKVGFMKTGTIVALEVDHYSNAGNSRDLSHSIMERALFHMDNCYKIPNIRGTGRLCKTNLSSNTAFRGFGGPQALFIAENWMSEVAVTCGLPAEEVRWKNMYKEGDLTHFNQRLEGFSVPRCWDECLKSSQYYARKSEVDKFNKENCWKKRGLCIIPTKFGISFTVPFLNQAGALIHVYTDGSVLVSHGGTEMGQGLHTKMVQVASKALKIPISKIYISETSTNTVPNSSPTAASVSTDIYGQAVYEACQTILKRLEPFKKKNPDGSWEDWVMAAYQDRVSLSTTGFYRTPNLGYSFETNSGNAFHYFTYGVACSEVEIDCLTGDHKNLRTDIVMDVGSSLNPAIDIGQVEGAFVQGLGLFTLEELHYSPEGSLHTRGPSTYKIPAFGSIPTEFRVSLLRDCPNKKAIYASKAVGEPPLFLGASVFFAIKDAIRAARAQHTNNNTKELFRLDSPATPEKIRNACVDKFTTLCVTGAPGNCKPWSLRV

IC50 [1]	inhibition of Xox (in words) [1]	Structure (SMILES)	also measured
~300 µM	moderate inhibitory activity	CSc1nnc2[nH]nc(C)c2n1 [Compound 1, 3-Methyl-5-methylsulfanyl-1H-pyrazolo[4,3-e][1,2,4]triazine]	inhibition of Xox (in words) ([1]; listed as S-methyl derivative): detectable inhibition
> 300 µM	–	Cc1n[nH]c2nnc(N)nc12 [Compound 4, 5-Amino-3-methyl-1H-pyrazolo[4,3-e][1,2,4]triazine]	activity as a substrate of GDA [2]: did not show any activity; activity as an inhibitor of GDA [2]: did not show any activity
–	Only weak inhibition	Cc1n[nH]c2nncnc12 [Compound 7, 3-Methyl-1H-pyrazolo[4,3-e][1,2,4]triazine]	inhibition of Xox (in words) ([1]; listed as 3-methyl-7-azapyrazolo[4,3-d]pyrimidine): detectable inhibition
> 300 µM	–	Cc1nn(C)c2nncnc12 [Compound 8, 1,3-dimethyl-1H-pyrazolo[4,3-e][1,2,4]triazine]	–
–	–	Oc1ncnc2[nH]ncc12 [allopurinol]	inhibition of xanthine oxidase (in words) (xanthine oxidase (Xox)): strong inhibitors
